{
  "source": "ChEMBL document CHEMBL1629488",
  "about": "“Synthesis and biological evaluation of 2-(3',4',5'-trimethoxybenzoyl)-3-aryl/arylaminobenzo[b]thiophene derivatives as a novel class of antiproliferative agents” (Eur J Med Chem, 2010)",
  "key": {"[1]": {"test_system": "HeLa", "experiment": "Induction of apoptosis in human HeLa cells assessed as early apoptotic cells at 1.25 uM after 24 hrs using FITC-conjugated annexin V and propidium iodide staining by flow cytometry assay (RVb = 1.5 %)", "assay_type": "functional"}, "[2]": {"test_system": "HeLa", "experiment": "Induction of apoptosis in human HeLa cells assessed as necrotic cells at 5 uM after 24 hrs using FITC-conjugated annexin V and propidium iodide staining by flow cytometry assay (RVb = 1.9 %)", "assay_type": "functional"}, "[3]": {"test_system": "HeLa", "experiment": "Induction of apoptosis in human HeLa cells assessed as caspase-3-mediated cleavage of PARP after 48 hrs by Western blot analysis", "assay_type": "functional, cell-based", "outline": "(§1)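 Treated cells washed twice in ice-cold PBS, lysed 30 min on ice, lysate cleared at 15000×g, 4 °C, 10 min; protein by BCA. 20 μg per lane on SDS-PAGE (7.5–15%), PVDF transfer, overnight block at 4 °C; primary antibodies 2 h at room temperature, peroxidase secondaries 60 min, ECL detection; β-actin loading control.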"}, "[4]": {"test_system": "HeLa", "experiment": "Induction of apoptosis in human HeLa cells assessed as viable cells at 1.25 uM after 24 hrs using FITC-conjugated annexin V and propidium iodide staining by flow cytometry assay (RVb = 94.7 %)", "assay_type": "functional", "conditions": "read-out: Activity"}, "[5]": {"test_system": "HeLa", "experiment": "Induction of apoptosis in human HeLa cells assessed as necrotic cells at 2.5 uM after 24 hrs using FITC-conjugated annexin V and propidium iodide staining by flow cytometry assay (RVb = 1.9 %)", "assay_type": "functional"}, "[6]": {"test_system": "HL-60", "experiment": "Antiproliferative activity against human HL60 cells after 72 hrs by MTT assay", "assay_type": "functional, cell-based", "conditions": "HL-60, 72 h"}, "[7]": {"test_system": "HeLa", "experiment": "Induction of apoptosis in human HeLa cells assessed as caspase-3-mediated cleavage of PARP after 24 to 48 hrs", "assay_type": "functional, cell-based", "outline": "as §1"}, "[8]": {"test_system": "HeLa", "experiment": "Induction of apoptosis in human HeLa cells assessed as late apoptotic cells at 1.25 uM after 24 hrs using FITC-conjugated annexin V and propidium iodide staining by flow cytometry assay (RVb = 1.9 %)", "assay_type": "functional"}, "[9]": {"test_system": "HeLa", "experiment": "Induction of apoptosis in human HeLa cells assessed as early apoptotic cells at 0.62 uM after 24 hrs using FITC-conjugated annexin V and propidium iodide staining by flow cytometry assay (RVb = 1.5 %)", "assay_type": "functional"}, "[10]": {"test_system": "HeLa", "experiment": "Cell cycle arrest in human HeLa cells assessed as accumulation at G2/M phase at 0.625 uM after 24 hrs using propidium iodide staining by flow cytometry relative to control", "assay_type": "functional", "outline": "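Exponentially growing cells (5 × 10^5) exposed to graded compound levels, 0.312 to 5 μM, for 24 or 48 h; collected, fixed in ice-cold 70% ethanol, treated with lysis buffer containing RNase A and 0.1% Triton X-100, stained with propidium iodide; DNA content read by flow cytometry. Mean ± SEM of two independent experiments.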"}, "[11]": {"test_system": "A549", "experiment": "Antiproliferative activity against human A549 cells after 72 hrs by MTT assay", "assay_type": "functional, cell-based", "conditions": "A549, 72 h", "outline": "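A549 and HeLa cells grown in DMEM with 10% FBS and penicillin/streptomycin. Plated at 8 × 10^3 cells/well and held 18 h at 37 °C in 5% CO2. Medium replaced with compound in complete medium at varied concentrations for 72 h at 37 °C, then MTT read.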"}, "[12]": {"test_system": "HeLa", "experiment": "Upregulation of cdc25c protein expression in human HeLa cells at 0.6 to 2.5 uM after 24 to 48 hrs by Western blot analysis", "assay_type": "functional, cell-based", "outline": "as §1"}, "[13]": {"test_system": "HeLa", "experiment": "Induction of apoptosis in human HeLa cells assessed as viable cells at 5 uM after 24 hrs using FITC-conjugated annexin V and propidium iodide staining by flow cytometry assay (RVb = 94.7 %)", "assay_type": "functional", "conditions": "read-out: Activity"}},
  "note": "Calls of active or inactive are those of the source. The rule behind the calls is not given here.",
  "data": [
    {"smiles": "CCOc1ccc(Nc2c(C(=O)c3cc(OC)c(OC)c(OC)c3)sc3ccccc23)cc1", "values": [
      {"measurement": "Activity", "setting": "[1]", "value": 6.8, "unit": "%"},
      {"measurement": "Activity", "setting": "[2]", "value": 17.4, "unit": "%"},
      {"measurement": "Activity", "setting": "[3]", "value": "Active"},
      {"measurement": "viability at 1.25 µM", "setting": "[4]", "value": 63.7, "unit": "%"},
      {"measurement": "Activity", "setting": "[5]", "value": 19.3, "unit": "%"},
      {"measurement": "IC50", "setting": "[6]", "value": 500, "unit": "nM"},
      {"measurement": "Activity", "setting": "[7]", "value": "Dose-dependent effect"},
      {"measurement": "Activity", "setting": "[8]", "value": 16, "unit": "%"},
      {"measurement": "Activity", "setting": "[9]", "value": 5.2, "unit": "%"},
      {"measurement": "Activity", "setting": "[10]", "value": 52, "unit": "%"},
      {"measurement": "IC50", "setting": "[11]", "value": 1400, "unit": "nM"},
      {"measurement": "Activity", "setting": "[12]", "value": "Active"},
      {"measurement": "viability at 5 µM", "setting": "[13]", "value": 49.9, "unit": "%"}
    ]}
  ]
}
